Data: ChEMBL document CHEMBL1135550, “Highly potent geminal bisphosphonates. From pamidronate disodium (Aredia) to zoledronic acid (Zometa)” (J Med Chem, 2002)

species: Mus musculus; experiment: Inhibition of bone mineralization in the calvaria assay of mouse; type: functional; settings: not given

| Structure (SMILES) | IC50 [nM] |
| --- | --- |
| CN(CCc1ccccc1)CCC(O)(P(=O)(O)O)P(=O)(O)O | 30000 |
| CN(CCCOc1ccccc1)CCC(O)(P(=O)(O)O)P(=O)(O)O | 9000 |
| CN(CCCc1ccccc1)CCC(O)(P(=O)(O)O)P(=O)(O)O | 4000 |
| Cc1cnc(NC(P(=O)(O)O)P(=O)(O)O)s1 | 15000 |

species: Mus musculus; experiment: Inhibition of bone resorption in the calvaria assay of mouse; type: functional; settings: not given

| Structure (SMILES) | IC50 [nM] |
| --- | --- |
| CN(CCc1ccccc1)CCC(O)(P(=O)(O)O)P(=O)(O)O | 20 |
| CN(CCCOc1ccccc1)CCC(O)(P(=O)(O)O)P(=O)(O)O | 40 |
| CN(CCCc1ccccc1)CCC(O)(P(=O)(O)O)P(=O)(O)O | 50 |
| Cc1cnc(NC(P(=O)(O)O)P(=O)(O)O)s1 | 40 |

system: Rattus norvegicus; experiment: Effective dose after subcutaneous administration to TPTX rats for 50% reduction of hypercalcemia; type: functional; settings: sc
Procedure, shortened: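 Young male rats (130-150 g) were thyroparathyroidectomized and allowed 4 days to recover, then fasting serum was sampled. Animals with serum Ca above 1.88 mM were discarded, and the rest were randomized into groups of 5. On days 5-8, 1,25(OH)2D3 (125 pmol/kg sc) was given with graded sc doses of bisphosphonate, and total serum calcium was measured. ED50 is the sc dose halving the hypercalcemia.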

| Structure (SMILES) | ED50 [mg/kg] |
| --- | --- |
| CN1CCN(CCC(O)(P(=O)(O)O)P(=O)(O)O)CC1 | ~0.4 |
| Cc1ncn(CC(O)(P(=O)(O)O)P(=O)(O)O)c1C | 0.0015 |
| Cn1ccnc1CC(O)(P(=O)(O)O)P(=O)(O)O | 0.0006 |
| Cc1cccc(OCCCN(C)CCC(O)(P(=O)(O)O)P(=O)(O)O)c1 | 0.0017 |
| O=P(O)(O)C(O)(CCN1CCCCCCC1)P(=O)(O)O | > 0.3 |
| CN(C)CCC(N)(P(=O)(O)O)P(=O)(O)O [LIDADRONIC ACID] | > 0.2 |
| Cn1ccnc1NC(P(=O)(O)O)P(=O)(O)O | 0.005 |
| CN(CCCOc1ccc(F)cc1)CCC(O)(P(=O)(O)O)P(=O)(O)O | 0.0006 |
| CCCc1cnc(NC(P(=O)(O)O)P(=O)(O)O)s1 | 0.002 |
| O=P(O)(O)C(O)(C1CNC1)P(=O)(O)O | > 3 |
| CN(CCCCCCc1ccccc1)CCC(O)(P(=O)(O)O)P(=O)(O)O | 1.5 |
| CN(CCOc1ccc(Cl)cc1)CCC(O)(P(=O)(O)O)P(=O)(O)O | 0.0017 |
| O=P(O)(O)C(NC1CCCCCC1)P(=O)(O)O [INCADRONIC ACID] | 0.007 |
| O=P(O)(O)C(O)(CCN1CCCC1)P(=O)(O)O | 0.01 |
| CN(CCCCCCOc1ccccc1)CCC(O)(P(=O)(O)O)P(=O)(O)O | 7.5 |
| O=P(O)(O)C(O)(Cc1c[nH]c(-c2ccccc2)n1)P(=O)(O)O | > 3 |
| O=P(O)(O)C(Nc1nccn1Cc1ccccc1)P(=O)(O)O | 0.075 |
| O=P(O)(O)C(O)(CCN1CCC(c2ccccc2)C1)P(=O)(O)O (stereo unspecified) | 0.07 |
| O=P(O)(O)C(O)(CCNCCSc1ccccc1)P(=O)(O)O | > 0.2 |
| CCCN(CCCOc1ccccc1)CCC(O)(P(=O)(O)O)P(=O)(O)O | 0.01 |
| O=P(O)(O)C(O)(Cc1nccn1Cc1ccccc1)P(=O)(O)O | 0.025 |
| COc1ccc(OCCCN(C)CCC(O)(P(=O)(O)O)P(=O)(O)O)cc1 | 0.0012 |
| CP(=O)(O)C(Nc1nccs1)P(C)(=O)O (stereo unspecified) | > 10 |

| Structure (SMILES) | ED50 [mg/kg] |
| --- | --- |
| O=P(O)(O)C(O)(CCN1CCC(c2cccc(F)c2)CC1)P(=O)(O)O | 0.03 |
| O=P(O)(O)C(O)(CCNCCCOc1ccccc1)P(=O)(O)O | 0.0012 |
| CCCCCN(C)CCC(O)(P(=O)(O)O)P(=O)(O)O [IBANDRONIC ACID] | 0.0011 |
| O=P(O)(O)C(O)(Cc1c[nH]cn1)P(=O)(O)O | 0.0003 |
| O=P(O)(O)C(Nc1ncc[nH]1)P(=O)(O)O | ~0.5 |
| Cc1[nH]cnc1CC(O)(P(=O)(O)O)P(=O)(O)O | 0.0015 |
| O=P(O)(O)C(O)(CCN1CCCCC1)P(=O)(O)O | 0.0056 |
| CC(CCc1ccccc1)NCCC(O)(P(=O)(O)O)P(=O)(O)O (stereo unspecified) | > 10 |
| O=P(O)(O)C(O)(CCNCCc1ccccc1)P(=O)(O)O | 0.3 |
| O=P(O)(O)C(O)(CCNCCCc1ccccc1)P(=O)(O)O | 0.02 |
| O=P(O)(O)C(N1CCCC1)P(=O)(O)O | > 2 |
| CN(CCCSc1ccc(Cl)cc1)CCC(O)(P(=O)(O)O)P(=O)(O)O | 0.0078 |
| O=P(O)(O)C(O)(CCNCCCSc1ccccc1)P(=O)(O)O | 0.007 |
| CN(CCc1ccccc1)CCC(O)(P(=O)(O)O)P(=O)(O)O | 0.0014 |
| O=P(O)(O)C(O)(CCN1CCC(c2ccc(Cl)cc2)C1)P(=O)(O)O (stereo unspecified) | 0.0035 |
| O=P(O)(O)C(O)(C1CCCNC1)P(=O)(O)O (stereo unspecified) | 0.25 |
| O=P(O)(O)C(Nc1nccs1)P(=O)(O)O | 0.005 |
| O=P(O)(O)C(O)(Cn1cncn1)P(=O)(O)O | 0.6 |
| O=P(O)(O)C(O)(CCNCCCCc1ccccc1)P(=O)(O)O | 0.001 |
| CCCCN(CCCOc1ccccc1)CCC(O)(P(=O)(O)O)P(=O)(O)O | 0.5 |
| CN(CCCCOc1ccccc1)CCC(O)(P(=O)(O)O)P(=O)(O)O | 0.004 |
| CN(CCCOc1ccccc1)CCC(O)(P(=O)(O)O)P(=O)(O)O | 0.0005 |
| CCN(CC)CCC(O)(P(=O)(O)O)P(=O)(O)O | 0.003 |

| Structure (SMILES) | ED50 [mg/kg] |
| --- | --- |
| O=P(O)(O)C(O)(CCc1c[nH]cn1)P(=O)(O)O | 0.02 |
| CN(C)CCC(O)(P(=O)(O)O)P(=O)(O)O [OLPADRONIC ACID] | 0.012 |
| O=P(O)(O)C(O)(CCN1CCCCCC1)P(=O)(O)O | 0.025 |
| CCCN(C)CCC(O)(P(=O)(O)O)P(=O)(O)O | 0.003 |
| O=P(O)(O)C(O)(CCCN1CCC(c2ccccc2)CC1)P(=O)(O)O | 0.1 |
| O=P(O)(O)C(O)(CCCCCN1CCCC1)P(=O)(O)O | 0.25 |
| CC(C)c1cnc(NC(P(=O)(O)O)P(=O)(O)O)s1 | 0.2 |
| CN(C)CCC(P(=O)(O)O)P(=O)(O)O | 0.1 |
| O=P(O)(O)C(Nc1nc2ccccc2[nH]1)P(=O)(O)O | > 10 |
| CN(CCCCc1ccccc1)CCC(O)(P(=O)(O)O)P(=O)(O)O | 0.0004 |
| CNCCC(O)(P(=O)(O)O)P(=O)(O)O | ~0.015 |
| NCCCCCC(O)(P(=O)(O)O)P(=O)(O)O [NERIDRONIC ACID] | 0.06 |
| CN(CCCSc1ccccc1)CCC(O)(P(=O)(O)O)P(=O)(O)O | 0.00033 |
| CN(CCCc1ccccc1)CCC(O)(P(=O)(O)O)P(=O)(O)O | 0.001 |
| CN(CCCOc1ccccc1)CCCC(O)(P(=O)(O)O)P(=O)(O)O | 0.1 |
| CN(C)C(P(=O)(O)O)P(=O)(O)O | > 3 |
| O=P(O)(O)C(O)(CCCCCN1CCC(c2ccccc2)CC1)P(=O)(O)O | > 0.3 |
| CCCCc1cnc(NC(P(=O)(O)O)P(=O)(O)O)s1 | 0.0009 |
| Cc1csc(NC(P(=O)(O)O)P(=O)(O)O)n1 | 0.1 |
| O=P(O)(O)C(O)(Cc1ncc[nH]1)P(=O)(O)O | 0.005 |
| O=P(O)(O)C(N1CCCCC1)P(=O)(O)O | 0.8 |
| O=P(O)(O)C(O)(C1CCCCN1)P(=O)(O)O (stereo unspecified) | 0.05 |
| O=P(O)(O)C(O)(Cn1cccn1)P(=O)(O)O | > 0.3 |

| Structure (SMILES) | ED50 [mg/kg] |
| --- | --- |
| CC(N)CC(O)(P(=O)(O)O)P(=O)(O)O (stereo unspecified) | 0.0034 |
| CN(CCCOc1ccc(Cl)cc1)CCC(O)(P(=O)(O)O)P(=O)(O)O | 0.0013 |
| CCc1cnc(NC(P(=O)(O)O)P(=O)(O)O)s1 | 0.0015 |
| O=P(O)(O)C(O)(CCn1ccnc1)P(=O)(O)O | 0.045 |
| O=P(O)(O)C(Cc1nccs1)P(=O)(O)O | 0.2 |
| CCN(CCCOc1ccccc1)CCC(O)(P(=O)(O)O)P(=O)(O)O | 0.02 |
| O=P(O)(O)C(N1CCCCCC1)P(=O)(O)O [N-(HEXAMETHYLENEIMINO)METHYLENEBISPHOSPHONIC ACID] | 0.04 |
| CN(CCCc1ccc(Cl)cc1)CCC(O)(P(=O)(O)O)P(=O)(O)O | 0.0007 |
| O=P(O)(O)C(O)(CCCN1CCCC1)P(=O)(O)O | 0.025 |
| CC(=O)NCCC(O)(P(=O)(O)O)P(=O)(O)O | > 1 |
| NCCCCC(O)(P(=O)(O)O)P(=O)(O)O | 0.02 |
| O=P(O)(O)C(O)(CCN1CCN(c2ccccc2)CC1)P(=O)(O)O | > 10 |
| O=P(O)(O)C(Nc1ncc(CCc2ccccc2)s1)P(=O)(O)O | 0.0027 |
| O=P(O)(O)C(Nc1nc2ccccc2s1)P(=O)(O)O | > 3 |
| CCCCCN(C)C(C)CC(O)(P(=O)(O)O)P(=O)(O)O (stereo unspecified) | 0.065 |
| CC(CC(O)(P(=O)(O)O)P(=O)(O)O)N(C)C (stereo unspecified) | 0.018 |
| O=P(O)(O)C(Nc1ncc(-c2ccccc2)s1)P(=O)(O)O | > 1 |
| O=P(O)(O)C(O)(C1CCNCC1)P(=O)(O)O | ~2.5 |
| NCC(O)(P(=O)(O)O)P(=O)(O)O | 0.15 |
| Cc1cnc(NC(P(=O)(O)O)P(=O)(O)O)s1 | 0.0015 |
| O=P(O)(O)C(O)(CCN1CCC(c2ccccc2)CC1)P(=O)(O)O | ~0.011 |

system: not listed separately; experiment: Therapeutic ratio comparing nephrotoxic potential versus bone antiresorptive potency (reciprocal of ED50 (TPTX assay) / the total urinary malate dehydrogenase excretion); type: ADME, tissue-based, Urine; settings: not given
Procedure, shortened: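 Rats received repeated sc injections, with saline-injected controls. Malate dehydrogenase was totalled in units over eight 24-h urine collections from the start of dosing. The ratio is the reciprocal of the TPTX hypercalcemia ED50 (mg/kg) divided by total urinary MDH units.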

| Structure (SMILES) | Therapeutic ratio |
| --- | --- |
| CN(CCc1ccccc1)CCC(O)(P(=O)(O)O)P(=O)(O)O | 19 |
| CN(CCCOc1ccccc1)CCC(O)(P(=O)(O)O)P(=O)(O)O | 84 |
| CN(CCCc1ccccc1)CCC(O)(P(=O)(O)O)P(=O)(O)O | 120 |
| Cc1cnc(NC(P(=O)(O)O)P(=O)(O)O)s1 | 4.5 |

system: not listed separately; experiment: Ratio of calvaria mineralization to calvaria bone resorption; type: functional; settings: not given

| Structure (SMILES) | Ratio |
| --- | --- |
| CN(CCc1ccccc1)CCC(O)(P(=O)(O)O)P(=O)(O)O | 1500 |
| CN(CCCOc1ccccc1)CCC(O)(P(=O)(O)O)P(=O)(O)O | 225 |
| CN(CCCc1ccccc1)CCC(O)(P(=O)(O)O)P(=O)(O)O | 80 |
| Cc1cnc(NC(P(=O)(O)O)P(=O)(O)O)s1 | 375 |
